Results published in ChEMBL document CHEMBL1681781, “Structure based design and syntheses of amino-1H-pyrazole amide derivatives as selective Raf kinase inhibitors in melanoma cells” (Bioorg Med Chem, 2011).

Assays:
[1] = target: T1, Hepatocyte growth factor receptor (Homo sapiens, UniProt P08581); assay: Inhibition of c-MET
[2] = target: Focal adhesion kinase 1 (Homo sapiens) (UniProt Q05397); assay: Inhibition of FAK at 10 uM
[3] = target: T2, Fibroblast growth factor receptor 3 (Homo sapiens, UniProt P22607); conditions: 10 uM
[4] = target: T3, Tyrosine-protein kinase SYK (Homo sapiens, UniProt P43405); assay: inhibition of SYK
[5] = target: Insulin-like growth factor 1 receptor (Homo sapiens) (UniProt P08069); assay: inhibition of IGF-1R at 10 uM
[6] = target: T4, Proto-oncogene tyrosine-protein kinase ROS (Homo sapiens, UniProt P08922); assay: inhibition of ROS at 10 uM
[7] = test system: Serine/threonine-protein kinase B-raf (Homo sapiens), P15056 [V600E]; assay: Inhibition of b-Raf V599E mutant at 10 uM
[8] = target: RAF proto-oncogene serine/threonine-protein kinase (Homo sapiens, UniProt P04049); assay: inhibition of RAF1 assessed as [33P]gamma-ATP incorporation into substrate at 10 uM after 40 mins by scintillation counting
[9] = target: T5, Mitogen-activated protein kinase 8 (Homo sapiens, UniProt P45983); assay: inhibition of JNK1a1; conditions: concentration not given here
[10] = target: Cyclin-dependent kinase 2/cyclin E (Homo sapiens, UniProt P24941); assay: Inhibition of CDK2/cyclin E; type: protein-complex assay
[11] = target: T6, Proto-oncogene tyrosine-protein kinase Src (Homo sapiens, UniProt P12931); conditions: 10 uM
[12] = target: Aurora kinase A (Homo sapiens, UniProt O14965); assay: Inhibition of Aurora A kinase
[13] = target: T7, Vascular endothelial growth factor receptor 2 (Homo sapiens, UniProt P35968); assay: inhibition of KDR
[14] = target: T8, Serine/threonine-protein kinase PLK1 (Homo sapiens, UniProt P53350); assay: inhibition of PLK1
[15] = target: T9, Mitogen-activated protein kinase 1 (Homo sapiens, UniProt P28482); assay: Inhibition of ERK2 at 10 uM
[16] = target: T2, Fibroblast growth factor receptor 3; assay: inhibition of FGFR3
[17] = target: ALK tyrosine kinase receptor (Homo sapiens) (UniProt Q9UM73); conditions: 10 uM
[18] = test system: HS27; assay: Antiproliferative activity against human HS27 cells assessed as growth inhibition after 24 hrs by MTT assay; type: functional; conditions: HS27, 24 h
[19] = target: T7, Vascular endothelial growth factor receptor 2; assay: inhibition of KDR at 10 uM
[20] = target: T3, Tyrosine-protein kinase SYK; assay: inhibition of SYK at 10 uM
[21] = target: Cyclin-dependent kinase 2/cyclin E (Homo sapiens) (UniProt P24864+P24941+O96020); assay: Inhibition of CDK2/cyclin E at 10 uM; type: protein-complex assay
[22] = inhibition of PKA
[23] = target: T10, Ribosomal protein S6 kinase beta-1 (Homo sapiens, UniProt P23443); assay: inhibition of p70S6K
[24] = target: Tyrosine-protein kinase JAK3 (Homo sapiens) (UniProt P52333); assay: inhibition of JAK3 at 10 uM
[25] = target: T11, Dual specificity mitogen-activated protein kinase kinase 1 (Homo sapiens, UniProt Q02750); assay: inhibition of MEK1 at 10 uM
[26] = target: Receptor-type tyrosine-protein kinase FLT3 (Homo sapiens, UniProt P36888); assay: inhibition of FLT3
[27] = test system: RAC-alpha serine/threonine-protein kinase (Homo sapiens), P31749 [S473D]; assay: Inhibition of AKT1 PH S473D mutant at 10 uM
[28] = target: T9, Mitogen-activated protein kinase 1; assay: Inhibition of ERK2
[29] = target: T12, Glycogen synthase kinase-3 beta (Homo sapiens, UniProt P49841); assay: inhibition of GSK3-beta at 10 uM
[30] = target: Serine/threonine-protein kinase mTOR (Homo sapiens, UniProt P42345); assay: inhibition of mTOR at 10 uM
[31] = target: T6, Proto-oncogene tyrosine-protein kinase Src; assay: Inhibition of c-Src
[32] = target: T13, Mitogen-activated protein kinase 10 (Homo sapiens, UniProt P53779); conditions: 10 uM
[33] = target: Aurora kinase A (Homo sapiens) (UniProt O14965); assay: Inhibition of Aurora A kinase at 10 uM
[34] = target: T1, Hepatocyte growth factor receptor; conditions: 10 uM
[35] = target: T11, Dual specificity mitogen-activated protein kinase kinase 1; assay: inhibition of MEK1
[36] = target: T4, Proto-oncogene tyrosine-protein kinase ROS; assay: inhibition of ROS
[37] = target: T8, Serine/threonine-protein kinase PLK1; assay: inhibition of PLK1 at 10 uM
[38] = target: Receptor-type tyrosine-protein kinase FLT3 (Homo sapiens) (UniProt P36888); conditions: 10 uM
[39] = target: T13, Mitogen-activated protein kinase 10; assay: inhibition of JNK3
[40] = target: T5, Mitogen-activated protein kinase 8; assay: inhibition of JNK1a1 at 10 uM
[41] = target: Cyclin-dependent kinase 1/cyclin B (Homo sapiens, UniProt P06493); assay: Inhibition of CDK1/cyclin B; type: protein-complex assay
[42] = target: T12, Glycogen synthase kinase-3 beta; assay: inhibition of GSK3-beta
[43] = target: T14, BDNF/NT-3 growth factors receptor (Homo sapiens, UniProt Q16620); assay: inhibition of TRKB at 10 uM
[44] = inhibition of PKA at 10 uM
[45] = Antiproliferative activity against human A375P cells assessed as growth inhibition after 24 hrs by MTT assay; type: functional
Method in brief: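 A375P cells kept in DMEM with 10% FBS and 1% penicillin/streptomycin at 37 °C under 5% CO2. Cells lifted with 0.05% trypsin–0.02% EDTA, seeded at 5 × 10^3 cells/well and left 24 h before dosing. Test compounds given as a 3-fold serial dilution over 12 points. Viability read by MTT reduction, absorbance at 590 nm.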

[46] = target: T15, Macrophage-stimulating protein receptor (Homo sapiens, UniProt Q04912); assay: inhibition of RON
[47] = target: T14, BDNF/NT-3 growth factors receptor; assay: inhibition of TRKB
[48] = target: T10, Ribosomal protein S6 kinase beta-1; assay: inhibition of p70S6K at 10 uM
[49] = target: T15, Macrophage-stimulating protein receptor; assay: inhibition of RON at 10 uM
[50] = target: Cyclin-dependent kinase 1/cyclin B (Homo sapiens) (UniProt P06493+P14635+Q8WWL7+O95067); assay: Inhibition of CDK1/cyclin B at 10 uM; type: protein-complex assay

T9 sequence (P28482 whole entry): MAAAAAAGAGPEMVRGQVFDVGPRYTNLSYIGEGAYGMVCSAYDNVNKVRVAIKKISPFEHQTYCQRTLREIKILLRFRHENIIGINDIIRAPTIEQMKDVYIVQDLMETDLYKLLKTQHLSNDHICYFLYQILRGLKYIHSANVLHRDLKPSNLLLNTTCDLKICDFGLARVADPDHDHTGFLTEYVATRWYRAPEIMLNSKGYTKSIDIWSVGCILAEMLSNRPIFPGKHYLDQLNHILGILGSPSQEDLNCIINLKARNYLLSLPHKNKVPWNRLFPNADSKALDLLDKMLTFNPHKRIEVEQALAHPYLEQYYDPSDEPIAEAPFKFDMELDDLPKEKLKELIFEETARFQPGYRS
T1 sequence (P08581 whole entry): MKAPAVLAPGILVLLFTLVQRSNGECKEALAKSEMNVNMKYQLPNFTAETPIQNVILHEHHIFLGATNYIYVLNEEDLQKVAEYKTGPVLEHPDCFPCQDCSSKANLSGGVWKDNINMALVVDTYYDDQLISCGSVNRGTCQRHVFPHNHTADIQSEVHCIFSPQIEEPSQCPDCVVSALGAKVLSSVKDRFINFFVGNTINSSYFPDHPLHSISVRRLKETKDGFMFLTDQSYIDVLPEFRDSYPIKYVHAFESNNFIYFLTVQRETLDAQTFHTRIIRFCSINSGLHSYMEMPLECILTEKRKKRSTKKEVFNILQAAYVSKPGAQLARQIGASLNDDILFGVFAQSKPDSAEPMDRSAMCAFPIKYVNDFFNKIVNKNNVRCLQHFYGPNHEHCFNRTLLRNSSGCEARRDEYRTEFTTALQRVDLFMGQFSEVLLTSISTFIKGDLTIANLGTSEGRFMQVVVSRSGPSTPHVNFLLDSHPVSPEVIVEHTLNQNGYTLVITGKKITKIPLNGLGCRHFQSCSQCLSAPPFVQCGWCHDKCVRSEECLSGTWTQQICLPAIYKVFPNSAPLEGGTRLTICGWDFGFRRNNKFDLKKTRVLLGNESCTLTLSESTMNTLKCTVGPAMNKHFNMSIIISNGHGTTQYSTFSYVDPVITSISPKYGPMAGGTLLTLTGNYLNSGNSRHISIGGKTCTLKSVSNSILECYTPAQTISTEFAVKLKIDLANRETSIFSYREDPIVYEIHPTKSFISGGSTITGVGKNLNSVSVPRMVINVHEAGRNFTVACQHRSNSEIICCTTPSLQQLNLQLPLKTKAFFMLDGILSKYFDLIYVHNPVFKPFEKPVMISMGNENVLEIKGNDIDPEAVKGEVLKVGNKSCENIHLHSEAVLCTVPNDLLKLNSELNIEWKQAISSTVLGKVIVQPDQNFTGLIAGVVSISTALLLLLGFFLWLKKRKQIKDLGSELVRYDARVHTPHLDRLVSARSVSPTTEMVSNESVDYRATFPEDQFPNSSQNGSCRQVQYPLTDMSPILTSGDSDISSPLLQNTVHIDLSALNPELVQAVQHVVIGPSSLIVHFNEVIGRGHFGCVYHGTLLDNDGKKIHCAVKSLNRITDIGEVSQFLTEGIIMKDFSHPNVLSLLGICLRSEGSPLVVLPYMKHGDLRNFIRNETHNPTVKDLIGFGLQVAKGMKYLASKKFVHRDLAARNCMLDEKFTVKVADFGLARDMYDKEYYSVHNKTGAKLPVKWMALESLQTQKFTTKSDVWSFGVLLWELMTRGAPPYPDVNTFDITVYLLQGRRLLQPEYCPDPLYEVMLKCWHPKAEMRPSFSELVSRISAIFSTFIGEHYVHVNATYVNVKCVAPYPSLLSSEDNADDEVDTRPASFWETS
T11 sequence (Q02750 whole entry): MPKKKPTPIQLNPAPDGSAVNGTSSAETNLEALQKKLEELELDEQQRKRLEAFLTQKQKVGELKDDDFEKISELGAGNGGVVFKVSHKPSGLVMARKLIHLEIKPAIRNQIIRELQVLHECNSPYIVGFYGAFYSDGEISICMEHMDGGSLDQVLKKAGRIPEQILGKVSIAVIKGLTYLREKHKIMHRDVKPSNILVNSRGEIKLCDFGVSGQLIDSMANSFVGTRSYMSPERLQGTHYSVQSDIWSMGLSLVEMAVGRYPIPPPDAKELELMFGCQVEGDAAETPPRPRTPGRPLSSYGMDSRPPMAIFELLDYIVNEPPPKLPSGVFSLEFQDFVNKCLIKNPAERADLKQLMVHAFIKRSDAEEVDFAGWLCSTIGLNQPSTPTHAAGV
T13 sequence (P53779 whole entry): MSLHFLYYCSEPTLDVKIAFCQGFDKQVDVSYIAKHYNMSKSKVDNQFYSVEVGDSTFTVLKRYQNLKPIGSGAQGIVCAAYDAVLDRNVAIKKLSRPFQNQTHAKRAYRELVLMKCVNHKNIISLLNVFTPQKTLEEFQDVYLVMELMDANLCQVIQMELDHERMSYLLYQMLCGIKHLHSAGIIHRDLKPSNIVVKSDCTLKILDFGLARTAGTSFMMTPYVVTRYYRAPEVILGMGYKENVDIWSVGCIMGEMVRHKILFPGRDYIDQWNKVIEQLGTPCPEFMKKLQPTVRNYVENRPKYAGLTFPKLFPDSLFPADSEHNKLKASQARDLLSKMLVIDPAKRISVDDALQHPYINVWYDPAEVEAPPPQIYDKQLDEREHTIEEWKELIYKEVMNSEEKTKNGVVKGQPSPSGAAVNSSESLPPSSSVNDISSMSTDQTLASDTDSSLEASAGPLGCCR
T8 sequence (P53350 whole entry): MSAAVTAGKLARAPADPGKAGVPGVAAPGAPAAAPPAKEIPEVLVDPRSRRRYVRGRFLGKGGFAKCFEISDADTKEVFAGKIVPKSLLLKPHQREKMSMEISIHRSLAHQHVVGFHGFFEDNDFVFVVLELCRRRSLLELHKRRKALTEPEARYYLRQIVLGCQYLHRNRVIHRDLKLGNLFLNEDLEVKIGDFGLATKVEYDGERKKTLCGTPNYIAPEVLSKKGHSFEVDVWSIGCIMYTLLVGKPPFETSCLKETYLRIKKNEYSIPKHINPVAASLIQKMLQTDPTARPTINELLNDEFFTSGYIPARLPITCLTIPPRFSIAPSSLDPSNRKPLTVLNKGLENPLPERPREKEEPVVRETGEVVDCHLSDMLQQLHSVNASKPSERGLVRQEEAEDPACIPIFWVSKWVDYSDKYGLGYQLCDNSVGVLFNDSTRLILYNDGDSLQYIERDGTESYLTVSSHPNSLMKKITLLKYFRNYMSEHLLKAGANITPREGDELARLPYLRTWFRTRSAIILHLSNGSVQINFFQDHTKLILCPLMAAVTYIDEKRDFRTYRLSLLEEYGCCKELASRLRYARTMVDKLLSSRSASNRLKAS
T5 sequence (P45983 whole entry): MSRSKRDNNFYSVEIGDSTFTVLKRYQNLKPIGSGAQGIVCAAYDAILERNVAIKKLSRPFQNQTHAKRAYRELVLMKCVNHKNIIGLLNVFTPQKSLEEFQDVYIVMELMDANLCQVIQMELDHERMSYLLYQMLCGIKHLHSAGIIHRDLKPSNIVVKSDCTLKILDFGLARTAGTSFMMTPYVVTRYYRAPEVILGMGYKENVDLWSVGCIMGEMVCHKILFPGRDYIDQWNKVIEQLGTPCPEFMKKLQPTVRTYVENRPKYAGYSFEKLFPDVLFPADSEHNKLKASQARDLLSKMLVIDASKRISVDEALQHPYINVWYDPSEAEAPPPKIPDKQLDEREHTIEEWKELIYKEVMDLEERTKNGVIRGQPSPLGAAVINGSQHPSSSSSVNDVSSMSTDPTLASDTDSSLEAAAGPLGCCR
T15 sequence (Q04912 25-304 limits assumed): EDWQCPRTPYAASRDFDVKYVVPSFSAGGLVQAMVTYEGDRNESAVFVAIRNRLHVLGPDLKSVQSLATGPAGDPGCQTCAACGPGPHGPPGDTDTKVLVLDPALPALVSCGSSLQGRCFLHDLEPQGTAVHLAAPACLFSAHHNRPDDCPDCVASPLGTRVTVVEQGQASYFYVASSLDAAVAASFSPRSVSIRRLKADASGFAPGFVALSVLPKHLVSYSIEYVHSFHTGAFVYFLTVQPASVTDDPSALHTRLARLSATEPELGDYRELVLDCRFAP
T15 sequence (Q04912 310-1400 limits assumed): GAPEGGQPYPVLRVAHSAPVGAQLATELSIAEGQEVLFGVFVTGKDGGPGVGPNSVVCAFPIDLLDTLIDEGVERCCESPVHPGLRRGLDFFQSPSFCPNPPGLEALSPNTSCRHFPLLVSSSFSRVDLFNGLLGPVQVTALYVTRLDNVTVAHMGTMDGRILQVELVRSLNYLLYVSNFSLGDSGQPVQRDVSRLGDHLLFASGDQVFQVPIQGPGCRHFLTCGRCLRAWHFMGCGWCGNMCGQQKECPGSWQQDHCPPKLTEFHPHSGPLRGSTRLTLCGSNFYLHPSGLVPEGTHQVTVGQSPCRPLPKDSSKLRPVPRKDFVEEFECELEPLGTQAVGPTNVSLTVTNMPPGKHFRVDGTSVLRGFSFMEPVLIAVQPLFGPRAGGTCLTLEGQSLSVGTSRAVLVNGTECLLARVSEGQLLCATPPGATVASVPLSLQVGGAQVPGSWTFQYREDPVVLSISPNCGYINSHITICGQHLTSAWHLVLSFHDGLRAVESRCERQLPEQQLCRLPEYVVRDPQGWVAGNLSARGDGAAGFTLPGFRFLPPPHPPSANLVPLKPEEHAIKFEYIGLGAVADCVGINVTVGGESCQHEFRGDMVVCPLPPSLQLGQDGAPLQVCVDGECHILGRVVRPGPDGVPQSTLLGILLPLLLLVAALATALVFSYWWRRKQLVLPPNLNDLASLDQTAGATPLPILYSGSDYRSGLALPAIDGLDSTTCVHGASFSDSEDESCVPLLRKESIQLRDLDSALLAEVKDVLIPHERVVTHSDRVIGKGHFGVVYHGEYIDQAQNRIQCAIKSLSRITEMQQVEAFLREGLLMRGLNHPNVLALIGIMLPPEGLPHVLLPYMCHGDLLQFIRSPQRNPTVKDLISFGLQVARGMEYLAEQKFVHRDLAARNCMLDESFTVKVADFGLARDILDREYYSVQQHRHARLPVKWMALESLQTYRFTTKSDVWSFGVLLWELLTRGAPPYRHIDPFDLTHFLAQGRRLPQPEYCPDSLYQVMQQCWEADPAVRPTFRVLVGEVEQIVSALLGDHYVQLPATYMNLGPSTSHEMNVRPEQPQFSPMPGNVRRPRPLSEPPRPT

COc1ccc(Cn2ncc(NC(=O)c3cc(NC(=O)Nc4ccc(Cl)c(C(F)(F)F)c4)ccc3C)c2N)cc1
IC50 [1]: 193 nM | inhibition [2]: 1.5% | inhibition [3]: 0.1% | IC50 [4]: < 1 nM | inhibition [5]: 0.7% | inhibition [6]: 0% | inhibition [7]: 97% | inhibition [8]: 100% | inhibition [9]: 7.1% | IC50 [10]: 2.13 nM | inhibition [11]: 16% | IC50 [12]: < 1 nM | IC50 [13]: 9.42 nM | IC50 [14]: 167 nM | inhibition [15]: 0% | IC50 [16]: 21.5 nM | inhibition [17]: 7.7% | GI50 [18]: > 30000 nM | inhibition [19]: 0% | inhibition [20]: 0% | inhibition [21]: 0% | IC50 [22]: < 1 nM | IC50 [23]: < 1 nM | inhibition [24]: 0% | inhibition [25]: 0% | IC50 [26]: < 1 nM | inhibition [27]: 3.7% | IC50 [28]: 11400 nM | inhibition [29]: 1.4% | inhibition [30]: 1.2% | IC50 [31]: 4.79 nM | inhibition [32]: 13% | inhibition [33]: 0% | inhibition [34]: 13% | IC50 [35]: 18.2 nM | IC50 [36]: < 1 nM | inhibition [37]: 6.3% | inhibition [38]: 13% | IC50 [39]: > 20000 nM | IC50 [40]: 1590 nM | IC50 [41]: 3.2 nM | IC50 [42]: 2.73 nM | inhibition [43]: 6.6% | inhibition [44]: 0% | GI50 [45]: 270 nM | IC50 [46]: 277 nM | IC50 [47]: < 1 nM | inhibition [48]: 0% | inhibition [49]: 0% | inhibition [50]: 0%
